From ChEMBL document CHEMBL4689842, “EUbOPEN Chemogenomics Library wave 1” (2021)

System: Fibroblast
Assay: Multiplex assay against human fibroblast
Type: toxicity, cell-based
Procedure, shortened: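 Cells were classed with CellPathfinder machine-learning gating, first as Hoechst high-intensity objects or normal cells, then (normal cells) as healthy, pyknosed or fragmented nuclei, and finally (pyknosed cells) as mitotic or apoptotic. Staining of live cells at seeding used Hoechst33342, BioTracker Green Microtubule Cytoskeleton Dye, MitoTracker Red and Annexin V Alexa Fluor 680, with imaging on a CQ1 microscope at 37°C and 5% CO2 after compound addition. Tubulin, mitochondrial-mass and membrane-permeability phenotypes are per cents of healthy-nucleus cells.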

[1] = 12 h, 1 µM, compound concentration 1 uM, replicate 1
[2] = 12 h, 1 µM, compound concentration 1 uM, replicate 2
[3] = 12 h, 10 µM, compound concentration 10 uM, replicate 1
[4] = 12 h, 10 µM, compound concentration 10 uM, replicate 2
[5] = 24 h, 1 µM, compound concentration 1 uM, replicate 1
[6] = 24 h, 1 µM, compound concentration 1 uM, replicate 2
[7] = 24 h, 10 µM, compound concentration 10 uM, replicate 1
[8] = 24 h, 10 µM, compound concentration 10 uM, replicate 2
[9] = 48 h, 1 µM, compound concentration 1 uM, replicate 1
[10] = 48 h, 1 µM, compound concentration 1 uM, replicate 2
[11] = 48 h, 10 µM, compound concentration 10 uM, replicate 1
[12] = 48 h, 10 µM, compound concentration 10 uM, replicate 2

## CCc1nn(CCCN2CCN(c3cccc(Cl)c3)CC2)c(=O)n1CCOc1ccccc1.Cl [NEFAZODONE HYDROCHLORIDE]
[1]
  Population Apoptotic (%): 60%
  Population Fragmented Nuclei (%): 16%
  Population Healthy Nuclei (%): 47%
  Population Hoechst High Intensity Objects (%): 13%
  Population Membrane Permeable-Phenotype (%): 31%
  Population Mitochondria Different-Phenotype (%): 10%
  Population Mitotic Cells (%): 40%
  Population Normal (%): 86%
  Population Pyknosed Nuclei (%): 35%
  Population Tubulin-Different-Phenotype (%): 75%
  Total Cell Count: 176
[2]
  Population Apoptotic (%): 0%
  Population Fragmented Nuclei (%): 8%
  Population Healthy Nuclei (%): 89%
  Population Hoechst High Intensity Objects (%): 6%
  Population Membrane Permeable-Phenotype (%): 3%
  Population Mitochondria Different-Phenotype (%): 9%
  Population Mitotic Cells (%): 100%
  Population Normal (%): 93%
  Population Pyknosed Nuclei (%): 1%
  Population Tubulin-Different-Phenotype (%): 29%
  Total Cell Count: 68
[3]
  Population Apoptotic (%): 81%
  Population Fragmented Nuclei (%): 24%
  Population Healthy Nuclei (%): 45%
  Population Hoechst High Intensity Objects (%): 10%
  Population Membrane Permeable-Phenotype (%): 1%
  Population Mitochondria Different-Phenotype (%): 84%
  Population Mitotic Cells (%): 18%
  Population Normal (%): 89%
  Population Pyknosed Nuclei (%): 30%
  Population Tubulin-Different-Phenotype (%): 96%
  Total Cell Count: 157
[4]
  Population Apoptotic (%): 69%
  Population Fragmented Nuclei (%): 9%
  Population Healthy Nuclei (%): 69%
  Population Hoechst High Intensity Objects (%): 3%
  Population Membrane Permeable-Phenotype (%): 60%
  Population Mitochondria Different-Phenotype (%): 97%
  Population Mitotic Cells (%): 30%
  Population Normal (%): 96%
  Population Pyknosed Nuclei (%): 20%
  Population Tubulin-Different-Phenotype (%): 97%
  Total Cell Count: 61
[5]
  Population Apoptotic (%): 52%
  Population Fragmented Nuclei (%): 20%
  Population Healthy Nuclei (%): 57%
  Population Hoechst High Intensity Objects (%): 14%
  Population Membrane Permeable-Phenotype (%): 16%
  Population Mitochondria Different-Phenotype (%): 17%
  Population Mitotic Cells (%): 47%
  Population Normal (%): 85%
  Population Pyknosed Nuclei (%): 22%
  Population Tubulin-Different-Phenotype (%): 68%
  Total Cell Count: 175
[6]
  Population Apoptotic (%): 50%
  Population Fragmented Nuclei (%): 8%
  Population Healthy Nuclei (%): 85%
  Population Hoechst High Intensity Objects (%): 2%
  Population Membrane Permeable-Phenotype (%): 1%
  Population Mitochondria Different-Phenotype (%): 15%
  Population Mitotic Cells (%): 50%
  Population Normal (%): 97%
  Population Pyknosed Nuclei (%): 5%
  Population Tubulin-Different-Phenotype (%): 33%
  Total Cell Count: 71
[7]
  Population Apoptotic (%): 80%
  Population Fragmented Nuclei (%): 23%
  Population Healthy Nuclei (%): 58%
  Population Hoechst High Intensity Objects (%): 22%
  Population Membrane Permeable-Phenotype (%): 3%
  Population Mitochondria Different-Phenotype (%): 86%
  Population Mitotic Cells (%): 20%
  Population Normal (%): 77%
  Population Pyknosed Nuclei (%): 18%
  Population Tubulin-Different-Phenotype (%): 100%
  Total Cell Count: 177
[8]
  Population Fragmented Nuclei (%): 22%
  Population Healthy Nuclei (%): 56%
  Population Hoechst High Intensity Objects (%): 1%
  Population Membrane Permeable-Phenotype (%): 80%
  Population Mitochondria Different-Phenotype (%): 100%
  Population Normal (%): 98%
  Population Pyknosed Nuclei (%): 20%
  Total Cell Count: 72
[9]
  Population Apoptotic (%): 43%
  Population Fragmented Nuclei (%): 30%
  Population Healthy Nuclei (%): 58%
  Population Hoechst High Intensity Objects (%): 19%
  Population Membrane Permeable-Phenotype (%): 19%
  Population Mitochondria Different-Phenotype (%): 5%
  Population Mitotic Cells (%): 56%
  Population Normal (%): 80%
  Population Pyknosed Nuclei (%): 11%
  Population Tubulin-Different-Phenotype (%): 51%
  Total Cell Count: 178
[10]
  Population Apoptotic (%): 50%
  Population Healthy Nuclei (%): 67%
  Population Hoechst High Intensity Objects (%): 13%
  Population Membrane Permeable-Phenotype (%): 6%
  Population Mitochondria Different-Phenotype (%): 14%
  Population Mitotic Cells (%): 50%
  Population Normal (%): 86%
  Population Pyknosed Nuclei (%): 1%
  Population Tubulin-Different-Phenotype (%): 71%
  Total Cell Count: 127
[11]
  Population Apoptotic (%): 85%
  Population Fragmented Nuclei (%): 40%
  Population Healthy Nuclei (%): 55%
  Population Hoechst High Intensity Objects (%): 34%
  Population Membrane Permeable-Phenotype (%): 1%
  Population Mitochondria Different-Phenotype (%): 62%
  Population Mitotic Cells (%): 14%
  Population Normal (%): 65%
  Population Pyknosed Nuclei (%): 4%
  Population Tubulin-Different-Phenotype (%): 96%
  Total Cell Count: 257
[12]
  Population Apoptotic (%): 50%
  Population Fragmented Nuclei (%): 43%
  Population Healthy Nuclei (%): 54%
  Population Hoechst High Intensity Objects (%): 25%
  Population Membrane Permeable-Phenotype (%): 2%
  Population Mitochondria Different-Phenotype (%): 59%
  Population Mitotic Cells (%): 50%
  Population Normal (%): 75%
  Population Pyknosed Nuclei (%): 2%
  Population Tubulin-Different-Phenotype (%): 95%
  Total Cell Count: 232
